# APJ ag: activates the human apelin receptor APJ; P35414; 330,000 tested, 0.11% active; activation, % at 20 µM; CHO-K1 APJ PathHunter beta-arrestin, luminescence; 0% DMSO wells, 100% apelin; AID 2520;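 active means activation more than six SD over the plate average, tested at 20 µM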;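 further: 0% = DMSO alone and 100% = apelin-13 at 10 nM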
#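 assay system = CHO-K1 APJ beta-arrestin complementation cell line | input = cell density 1000 per well | dosing = compound 20 µM once, DMSO 1% | timing = compound 90 min 25 °C, reagent 1 h | measured by = luminescence from split beta-galactosidase complementation, Galacton Star/Emerald II substrate | read-out basis = APJ agonist activity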
# EBI2 block: EBI2 (human) antagonism; EBI2 beta-arrestin recruitment, luminescence, 7a,25-OHC stimulated; inhibition, % at 5 µM; P32249; AID 651636; 360,000 tested, 0.81% active; in the data active means inhibition above about 38%;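 further: enzyme fragment complementation signal reports receptor beta-arrestin coupling in cells; 0% = agonist plus DMSO wells and 100% = wells without agonist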
# Target sequence (P32249 whole entry, looked up, the tested form may be a part): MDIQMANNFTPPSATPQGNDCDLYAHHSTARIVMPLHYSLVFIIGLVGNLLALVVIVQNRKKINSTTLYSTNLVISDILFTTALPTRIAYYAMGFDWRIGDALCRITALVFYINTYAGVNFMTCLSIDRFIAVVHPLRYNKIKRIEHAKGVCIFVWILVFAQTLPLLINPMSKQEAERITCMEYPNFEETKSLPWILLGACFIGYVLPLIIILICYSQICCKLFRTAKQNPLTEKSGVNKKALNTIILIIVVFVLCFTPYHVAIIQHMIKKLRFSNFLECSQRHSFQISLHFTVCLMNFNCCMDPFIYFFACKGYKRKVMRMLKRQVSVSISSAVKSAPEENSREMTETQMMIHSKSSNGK
# m5-HT2A agonist: activates the mouse 5-HT2A serotonin receptor; P35363; 360,000 tested, 0.66% active; activation, % at 7.6 µM; CHO-K1 mHTR2A beta-arrestin complementation, luminescence; percent of 30 µM serotonin response; AID 624169;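 active means activation above a run cutoff, the mean activation of all tested compounds plus 3 SD, cut at about 14% in these data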;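 further: 0% = plate median of compound wells and 100% = 30 µM serotonin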
# CXCR6 block: blocks human CXCR6 beta-arrestin recruitment | O00574 | CHO-K1 PathHunter CXCR6 beta-arrestin, luminescence | inhibition, % at 20 µM | 360,000 tested, 0.36% active | AID 602244; in the data active means inhibition above about 34%, passing the limit was not always enough;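 further: antagonist mode with CXCL16 agonist at 10 nM final; 0% = 10 nM CXCL16 with DMSO and 100% = unstimulated wells without agonist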
# CCR6 antagonist: blocks CCL20-driven beta-arrestin recruitment at human CCR6; CHO-K1 CCR6 PathHunter beta-arrestin, luminescence, CCL20-stimulated; inhibition, % at 20 µM; 340,000 tested, 0.49% active; AID 493098; P51684;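 active means compounds whose inhibition of the agonist-driven luminescence signal at 20 µM reaches about 50%, limit read from the data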;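 further: cells stimulated with CCL20 at 14 nM final; plate controls were DMSO with CCL20 for no effect and DMSO without agonist for full effect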
# Target sequence (P51684 whole entry, looked up): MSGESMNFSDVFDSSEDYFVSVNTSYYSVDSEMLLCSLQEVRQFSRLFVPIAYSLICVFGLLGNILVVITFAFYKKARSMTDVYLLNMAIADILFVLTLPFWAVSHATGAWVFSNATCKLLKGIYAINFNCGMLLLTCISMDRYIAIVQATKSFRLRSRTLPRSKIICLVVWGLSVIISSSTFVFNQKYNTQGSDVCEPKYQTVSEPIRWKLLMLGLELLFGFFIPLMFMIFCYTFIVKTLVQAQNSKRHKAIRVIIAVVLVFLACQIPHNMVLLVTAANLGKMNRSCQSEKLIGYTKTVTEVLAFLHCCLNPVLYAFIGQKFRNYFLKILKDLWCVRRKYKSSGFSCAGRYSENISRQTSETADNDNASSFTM
# APJ antagonist: blocks the human apelin receptor APJ; P35414; CHO-K1 APJ beta-arrestin complementation, luminescence; inhibition, % at 20 µM; 330,000 tested, 0.32% active; AID 2521;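 active means inhibition above about 40% at 20 µM, limit read from the data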;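 further: cells challenged with 10 nM apelin-13 agonist together with compound; plate controls were apelin-13 plus DMSO wells for no effect and DMSO wells lacking apelin-13 for full effect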
# EBI2 conf: confirmation of human EBI2 receptor antagonists. inhibition, % at 5 µM. shares compounds with EBI2 block. 2,400 tested, 29% active. EBI2 beta-arrestin luminescence, 7a,25-OHC antagonism;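 active means inhibition of at least 50%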
# EBI2 agonist: EBI2 agonism counter-screen | activation, % at 5 µM | 2,400 tested, under 10 active | shares compounds with EBI2 block | EBI2-expressing cells, agonist mode, luminescence, 60 min; 0% vehicle, 100% 7α,25-dihydroxycholesterol control;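 active means activation of at least 50%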
# bGal cs: beta-galactosidase inhibition counter-screen; shares compounds with EBI2 block; purified beta-galactosidase, luminescent Galacton Star, 15 min; inhibition, % at 5 µM; 2,400 tested, 1% active; AID 652176;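 active means replicate-average signal at least 3 plate SD below neutral wells, shown as high inhibition, flagging enzyme-inhibiting false positives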;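 further: 0% = DMSO wells with enzyme and 100% = wells lacking enzyme; higher means stronger loss of beta-gal luminescence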
# * marks the source's active call; other numbers are inactive results; nt = not tested or not shown. Hits are enriched below; roughly 2.1% of the tested compounds scored in any of these assays.
SMILES,APJ ag,EBI2 block,m5-HT2A agonist,CXCR6 block,CCR6 antagonist,APJ antagonist,EBI2 conf,EBI2 agonist,bGal cs
COc1cc(NC(=O)CSCc2cnn(-c3ccccc3)c2-n2cccc2)cc(OC)c1,-0.8,37.3*,1.9,0.0,23.1,6.7,13.7,-1.7,-12.7
CS(=O)(=O)Nc1ccc2c(c1)[C@H]1C[C@H](CC(=O)NCc3ccccc3)O[C@H](CO)[C@H]1O2,nt,-6.3,2.6,-1.3,nt,nt,nt,nt,nt
O=C(NCc1ccncc1)c1csc([C@@H]2C[C@H](O)[C@@H](CO)O2)n1,nt,-2.4,1.4,3.4,nt,nt,nt,nt,nt
O=C(NC12CC3CC(CC(C3)C1)C2)C1CC(=O)N(c2ccc(Br)cc2)C1 (configuration not stated),-1.1,50.6*,-0.4,-6.2,-2.2,-20.1,32.9,0.7,4.5
COc1ccc(-c2cc(C(=O)N3CCN(Cc4ccccc4)CC3)no2)cc1OC,-1.8,-18.5,-2.4,-12.3,-7.9,-26.9,nt,nt,nt
CCC(C)Sc1ccc(-c2nc3ccc(C)cn3c2NCc2ccccc2)cc1 (configuration not stated),2.1,46.5*,-6.7,5.7,11.9,19.4,24.1,0.7,6.5
O=C1C=C(O)CC(c2ccc(Cl)cc2)C1 (configuration not stated),-1.0,-12.8,-1.4,1.9,-5.2,9.4,nt,nt,nt
CCN(CC(=O)NCc1ccc(F)cc1)C(=O)/C=C/c1ccc(OC)cc1,2.1,62.1*,-10.0,2.2,0.8,12.0,57.1*,0.0,8.5
CCOc1ccc(OCC(=O)N2CCN(S(=O)(=O)c3ccccc3)CC2)cc1,nt,59.3*,-1.8,1.3,nt,nt,28.3,-0.1,-13.9
COc1ccc(C(CCN2CCN(c3ccccc3)CC2)c2c(OC)cc(OC)c3c(-c4ccccc4)cc(=O)oc23)cc1 (configuration not stated),-5.7,6.9,8.8,8.8,3.4,15.1,nt,nt,nt
O=C(c1cc2cc(Cl)ccc2[nH]1)N1CCN(C(=O)c2ccco2)CC1,4.0,72.7*,1.3,-4.9,-8.7,-10.0,48.7,-1.4,-7.4
COc1ccc(S(=O)(=O)N(C)C[C@H]2Oc3ccc(NC(=O)NC4CCCCC4)cc3C(=O)N([C@H](C)CO)C[C@@H]2C)cc1,-1.8,-5.9,12.2,-0.7,-2.1,7.0,nt,nt,nt
Cc1ccc(N/C(N)=N/c2nc3c(c(=O)[nH]2)CCCC3)c(C)c1,1.5,-2.5,-4.7,-6.6,-4.0,-22.2,nt,nt,nt
C=CCC1(CC=C)CCCN1C(=O)C1CCC(=O)N(CCc2ccc(Cl)cc2)C1 (configuration not stated),-6.8,79.4*,-3.8,1.2,5.1,9.2,41.4,-2.0,-5.7
CCOC(=O)C1=C(C)Nc2sc(C(=O)c3ccc(F)cc3)c(N)c2C1c1ccc(C(=O)OC)cc1 (configuration not stated),-4.2,36.8*,-1.7,2.2,17.5,7.7,23.2,-2.3,-4.5
Cc1nc(C)c(-c2csc(Nc3ccc(C(=O)O)c(O)c3)n2)s1,0.6,4.0,-0.1,-5.1,8.0,7.7,nt,nt,nt
C#Cc1ccc([C@@H]2C=C(C(=O)N3CCOCC3)O[C@H](OCc3ccc(CO)cc3)C2)cc1,1.2,3.8,-0.1,-4.6,7.1,5.9,nt,nt,nt
COc1cccc(-c2onc3ccc(C4(C)OCCO4)cc23)c1,5.2,47.8*,-1.0,-12.6,0.7,-5.0,10.7,-0.2,8.1
COc1cc(OC)cc(C(=O)OCC(=O)NCCCc2ccccc2)c1,-2.6,10.2,-2.6,4.3,6.7,7.2,nt,nt,nt
CCOC(=O)C1CCN(C(=O)COc2ccc(Br)cc2Br)CC1,-3.8,44.3*,-1.9,-6.1,6.8,2.6,15.0,1.0,6.8
CC(=O)Nc1ccc(CN2CCN(Cc3ccc(C)cc3)C(CCO)C2)cc1 (configuration not stated),-2.4,-9.6,-1.7,-3.7,-2.1,-25.5,nt,nt,nt
N#CCCN(NC1=NS(=O)(=O)c2ccccc21)C(=O)c1ccccc1Br,-4.4,-13.3,3.3,0.7,-3.2,7.2,nt,nt,nt
Cc1c(C(=O)N2CCN(CCc3ccccn3)CC2)oc2ccc(Cl)cc12,1.6,54.3*,-12.8,-2.2,-4.0,10.4,36.5,-0.6,6.3
COc1cc(-c2nc3ccccn3c2NCc2ccccc2)ccc1SC1CCCCC1,-6.6,24.2,-8.0,-7.2,-2.0,-4.4,nt,nt,nt
O=C(c1cc2cc(Cl)ccc2[nH]1)N1CCN(c2ccccn2)CC1,-1.7,80.1*,-1.8,-5.8,-7.1,11.5,67.0*,-2.2,-8.4
SMILES,APJ ag,EBI2 block,m5-HT2A agonist,CXCR6 block,CCR6 antagonist,APJ antagonist,EBI2 conf,EBI2 agonist,bGal cs
CC(C)(C)NC(=O)C1CCN(C(=O)c2ccc(-c3ccccc3)cc2)CC1,-2.8,47.8*,-6.9,-6.7,10.9,4.1,46.7,-0.4,-16.4
CS(=O)(=O)N(CC(=O)N1CCN(c2ccccc2F)CC1)c1cc(C(F)(F)F)ccc1Cl,5.0,64.5*,-2.7,3.2,10.2,16.2,41.2,-1.2,-12.9
Cc1ccc(CNC(=O)C2CCN(S(=O)(=O)c3cccnc3)CC2)cc1,-5.8,52.4*,-6.8,-3.0,7.0,11.7,43.8,2.1,5.2
Cc1ccc(C2CC(c3ccc(Cl)cc3)=NNC2=O)cc1 (configuration not stated),-0.8,49.5*,-3.6,0.3,-8.8,6.6,44.3,-0.2,8.0
COC(=O)CCCn1cc(CN2CC(N3CCN(Cc4cccc(C)c4)CC3)CS2(=O)=O)nn1 (configuration not stated),nt,-2.9,-2.0,5.0,nt,nt,nt,nt,nt
O=C(NC(=S)Nc1ccc(S(=O)(=O)N2CCCCC2)cc1)c1ccccc1,-1.1,36.4,1.7,18.0,42.0,16.6,nt,nt,nt
COc1cc(-c2nc3ccc(C)cn3c2NCc2ccccc2)ccc1SC1CCCCC1,0.3,72.1*,-2.2,15.0,34.8,-23.6,55.0*,1.9,-0.6
CN(CCOc1ccc(Cl)cc1)C(=O)C1CCN(C(=O)c2ccc(Cl)cc2)CC1,4.4,73.6*,4.5,9.3,18.8,7.7,40.2,0.2,3.7
OCC[C@H]1C[C@@H](O)[C@H](O)[C@]2(OCCc3ccccc32)O1,-4.5,-13.7,-5.8,-1.1,4.6,1.8,nt,nt,nt
c1ccc(Oc2ncnc3oc(-c4ccccc4)cc23)cc1,-0.8,50.1*,3.5,2.5,-3.6,16.3,47.2,-0.2,3.0
Cc1ccc(N(C(=O)c2csnn2)C(C(=O)NC2CCCCC2)c2cccnc2)cc1 (configuration not stated),-3.0,0.1,-4.0,-2.9,4.7,13.1,nt,nt,nt
Cc1ccc(CSCCNC(=O)/C=C/c2ccc(Cl)cc2)cc1,2.4,53.1*,-2.6,0.8,-9.4,-11.3,29.2,2.0,-1.3

# Screens: PubChem BioAssay, several laboratories
